Measurements: ChEMBL document CHEMBL4024771, “Optimization of Orally Bioavailable Enhancer of Zeste Homolog 2 (EZH2) Inhibitors Using Ligand and Property-Based Design Strategies: Identification of Development Candidate …” (J Med Chem, 2018)
Converted amounts (≈) assume the structure as drawn.

Experiments:
[1] = biological target: Histone-lysine N-methyltransferase EZH2 (Homo sapiens, UniProt Q15910, Y641N); test: Inhibition of EZH2 Y641N mutant (unknown origin) using oligonucleosomes as substrate after 60 mins in presence of [3H]SAM by scintillation counting analysis
Histone-lysine N-methyltransferase EZH2 (Homo sapiens, UniProt Q15910, Y641N), sequence (Q15910 whole entry Y641N): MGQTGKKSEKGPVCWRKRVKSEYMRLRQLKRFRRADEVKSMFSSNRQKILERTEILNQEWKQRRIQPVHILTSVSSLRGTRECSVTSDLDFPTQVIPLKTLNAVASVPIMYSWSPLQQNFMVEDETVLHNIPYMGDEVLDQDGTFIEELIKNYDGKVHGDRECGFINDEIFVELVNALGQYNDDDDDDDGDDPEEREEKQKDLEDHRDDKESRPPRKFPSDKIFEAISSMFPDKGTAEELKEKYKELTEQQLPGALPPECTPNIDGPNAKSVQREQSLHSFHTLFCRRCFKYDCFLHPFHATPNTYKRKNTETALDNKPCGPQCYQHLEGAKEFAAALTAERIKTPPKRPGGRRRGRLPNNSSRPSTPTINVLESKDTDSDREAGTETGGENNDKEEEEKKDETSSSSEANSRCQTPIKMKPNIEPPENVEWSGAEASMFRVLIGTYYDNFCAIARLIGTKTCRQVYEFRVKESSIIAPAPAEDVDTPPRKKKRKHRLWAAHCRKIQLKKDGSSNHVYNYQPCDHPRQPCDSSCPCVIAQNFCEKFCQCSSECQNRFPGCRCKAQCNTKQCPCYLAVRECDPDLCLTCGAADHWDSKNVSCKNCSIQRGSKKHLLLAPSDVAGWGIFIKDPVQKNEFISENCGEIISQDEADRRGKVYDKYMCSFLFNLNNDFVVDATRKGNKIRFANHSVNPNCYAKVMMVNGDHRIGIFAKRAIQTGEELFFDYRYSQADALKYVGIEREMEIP

[2] = Kinetic solubility of the compound; type: physicochemical; settings: for solubility kinetic: read-out: Kinetic_solubility
[3] = (§1) Intrinsic clearance in human liver microsomes assessed per mg protein at 1 uM preincubated for 10 mins followed by NADPH addition measured after 45 mins by LC-MS/MS analysis; type: ADME, microsome; settings: liver microsomes, read-out: CLH
Outline: (§2)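 Test compound (1 μM) with pooled liver microsomes (0.8 mg/mL protein) in 100 mM potassium phosphate pH 7.4, 10 min preincubation, started with 2 mM NADPH, 45 min at 37 °C, in triplicate. Samples quenched with cold methanol containing buspirone internal standard, analysed by LC−MS/MS. CLint derived from t1/2 of parent loss (log-linear slope).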

KARPAS-422 = test: Antiproliferative activity against human KARPAS422 cells after 72 hrs by resazurin assay; type: functional, cell-based
[4] = Lipophilicity, log D of the compound at pH 7.4; settings: buffer
[5] = Passive permeability in MDCK cells at 2 uM after 90 mins by LC-MS/MS analysis; type: ADME, cell-based, Canis lupus familiaris; settings: dog; for Papp at […], 2 µM: MDCK, read-out: permeability; for permeability: mdck, 2 µM
Outline: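 Low-efflux MDCK cells (MDCK-LE) on 96-well inserts, used on day 4. Monodirectional transport of 2 μM drug in transport buffer with 0.1% DMSO at 37 °C. Donor and receiver sampled at 0 and 90 min for LC−MS/MS. Donor pH 6.5 and 7.4, receiver pH 7.4.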

[6] = biological target: Histone-lysine N-methyltransferase EZH2 (Homo sapiens, UniProt Q15910); test: Inhibition of EZH2 in human KARPAS422 cells assessed as reduction in H3K27me3 level after 72 hrs by ELISA
Histone-lysine N-methyltransferase EZH2 (Homo sapiens, UniProt Q15910), sequence (Q15910 whole entry): as the sequence (Q15910 whole entry Y641N) above, with N641Y counted along it

Liver = test: as §1; type: ADME, microsome; settings: microsomes, 0.75 h, 1 µM; outline: as §2

Row | Compound | Ki [1] [nM] | solubility kinetic [2] [µM] | microsomal CLint at 1 µM [3] [µL/min/mg] | IC50 (KARPAS-422; Homo sapiens, KARPAS-422, 72 h) [nM] | logD ([4]; pH 7.4, logD) | Papp at […], 2 µM [5] [×10⁻⁶ cm/s] | IC50 [6] [nM] | Kinetic_solubility [2] [µM] | microsomal CLint (Liver) [µL/min/mg] | IC50 (KARPAS-422; karpas-422) [nM] | permeability [5] [×10⁻⁶ cm/s] | logD ([4]; pH 7.4)
1 | COc1cc(C)[nH]c(=O)c1CN1CCc2c(Cl)cc([C@H](O)C3COC3)c(Cl)c2C1=O | 1.5 | 234 (≈ 106 µg/mL) | < 8 | 108 | 1.4 | 0.7 | 99 | – | – | – | – | –
2 | COc1cc(C)[nH]c(=O)c1CN1CCc2c(Cl)cc([C@@H](OC)C3COC3)c(Cl)c2C1=O | 16 | 543 (≈ 254 µg/mL) | 17 | 467 | 1.6 | 6.8 | 75 | – | – | – | – | –
3 | Cc1cc(C)c(CN2CCc3c(Cl)cc([C@@H](CO)[C@H]4CCCO4)c(Cl)c3C2=O)c(=O)[nH]1 | 110 | 576 (≈ 268 µg/mL) | 43 | 535 | 2.5 | 8.5 | 1020 | – | – | – | – | –
4 | Cc1cc(C)c(CN2CCc3c(Cl)cc([C@@H](CO)[C@@H]4CCOC4)c(Cl)c3C2=O)c(=O)[nH]1 | 1260 | 537 (≈ 250 µg/mL) | 25.3 | 3950 | 2 | 3 | 2910 | – | – | – | – | –
5 | Cc1cc(C)c(CN2CCc3c(Cl)cc([C@H](CO)[C@@H]4CCCO4)c(Cl)c3C2=O)c(=O)[nH]1 | 10 | 400 (≈ 186 µg/mL) | 37.6 | 57 | 2.4 | 14.6 | 41 | – | – | – | – | –
6 | COc1cc(C)[nH]c(=O)c1CN1CCc2c(Cl)cc([C@@H](O)C3COC3)c(Cl)c2C1=O | 1500 | 582 (≈ 264 µg/mL) | < 7 | 10600 | 1.3 | 1.2 | > 32000 | – | – | – | – | –
7 | Cc1cc(C)c(CN2CCc3c(Cl)cc([C@H](CO)[C@H]4CCOC4)c(Cl)c3C2=O)c(=O)[nH]1 | 0.24 | 570 (≈ 265 µg/mL) | 21.3 | 15 | 2 | 2.9 | 10 | – | – | – | – | –
8 | Cc1cc(C)c(CN2CCc3c(Cl)cc([C@@H](C)CO)c(Cl)c3C2=O)c(=O)[nH]1 | 260 | 143 (≈ 58.5 µg/mL) | 12.4 | 1500 | 2.5 | 15 | 1040 | – | – | – | – | –
9 | COc1cc(C)[nH]c(=O)c1CN1CCc2c(Cl)cc(-c3c(C)noc3C)c(Cl)c2C1=O | 0.15 | 384 (≈ 178 µg/mL) | 70 | 27 | 2.7 | 11 | 8 | – | – | – | – | –
10 | Cc1cc(C)c(CN2CCc3c(Cl)cc([C@H](CO)[C@H]4CCCO4)c(Cl)c3C2=O)c(=O)[nH]1 | 8 | 430 (≈ 200 µg/mL) | 51.6 | 63 | 2.1 | 4.1 | 40 | – | – | – | – | –
11 | Cc1cc(C)c(CN2CCc3c(Cl)cc([C@@H](CO)[C@@H]4CCCO4)c(Cl)c3C2=O)c(=O)[nH]1 | 135 | 550 (≈ 256 µg/mL) | 70.3 | 1220 | 2.1 | 4.3 | 1570 | – | – | – | – | –
12 | COC(c1cc(Cl)c2c(c1Cl)C(=O)N(Cc1c(C)cc(C)[nH]c1=O)CC2)C1CS(=O)(=O)C1 (single isomer, unassigned) | – | – | – | – | – | – | – | 159 | 23 | 4830 | 6.1 | –
13 | COC(c1cc(Cl)c2c(c1Cl)C(=O)N(Cc1c(C)cc(C)[nH]c1=O)CC2)C1CCOC1 (single isomer, unassigned; (+)) | 1.9 | – | – | – | – | – | 47 | 439 | 128 | 50 | 18.7 | –
14 | COC(C)c1cc(Cl)c2c(c1Cl)C(=O)N(Cc1c(C)cc(C)[nH]c1=O)CC2 (single isomer, unassigned; (+)) | – | 49 (≈ 20.1 µg/mL) | 190 | – | – | – | – | – | – | 696 | 37.6 | 3.4
15 | CCC(OC)c1cc(Cl)c2c(c1Cl)C(=O)N(Cc1c(C)cc(C)[nH]c1=O)CC2 (single isomer, unassigned; (-)) | 8 | 44 (≈ 18.6 µg/mL) | 119 | 270 | – | – | 65 | – | – | – | 13.5 | –
16 | COC(c1cc(Cl)c2c(c1Cl)C(=O)N(Cc1c(C)cc(C)[nH]c1=O)CC2)C1CCOC1 (single isomer, unassigned; (-)) | 130 | 415 (≈ 193 µg/mL) | 136 | – | – | – | 1100 | – | – | 175 | 18.4 | –
17 | COC(c1cc(Cl)c2c(c1Cl)C(=O)N(Cc1c(C)cc(C)[nH]c1=O)CC2)C1CCOCC1 (single isomer, unassigned; (-)) | 310 | – | 130 | – | – | – | 1460 | 57.2 | – | 1150 | 16.5 | 3.5
18 | COC(c1cc(Cl)c2c(c1Cl)C(=O)N(Cc1c(C)cc(C)[nH]c1=O)CC2)C1CCS(=O)(=O)CC1 (single isomer, unassigned; (-)) | – | – | – | – | – | – | – | 415 | 15 | 970 | 5.7 | –
19 | COC(c1cc(Cl)c2c(c1Cl)C(=O)N(Cc1c(C)cc(C)[nH]c1=O)CC2)C1CCN(C)CC1 (single isomer, unassigned; (-)) | 260 | – | < 13.4 | – | – | – | 1130 | 499 | – | 2320 | 2.3 | 1.5
20 | COC(c1cc(Cl)c2c(c1Cl)C(=O)N(Cc1c(C)cc(C)[nH]c1=O)CC2)C1CCN(C(C)=O)CC1 (single isomer, unassigned; (-)) | – | – | 50.3 | – | – | – | – | 498 | – | 1620 | 8.1 | –
21 | COc1cc(C)[nH]c(=O)c1CN1CCc2c(Cl)cc(C(OC)C3CCN(C(=O)CO)CC3)c(Cl)c2C1=O (single isomer, unassigned; (-)) | – | – | – | – | – | – | – | 453 | 12.6 | 250 | 1.1 | –
22 | COC(c1cc(Cl)c2c(c1Cl)C(=O)N(Cc1c(C)cc(C)[nH]c1=O)CC2)C1CCN(C2COC2)CC1 (single isomer, unassigned; (-)) | 530 | – | 78.3 | – | – | – | 1310 | 519 | – | 2260 | 7.9 | 2.8
23 | COC(c1cc(Cl)c2c(c1Cl)C(=O)N(Cc1c(C)cc(C)[nH]c1=O)CC2)C1CCN(C(=O)CO)CC1 (single isomer, unassigned; (-)) | 70 | – | 23 | – | – | – | 749 | 513 | – | 3140 | 7.1 | 2.3
24 | COc1cc(C)[nH]c(=O)c1CN1CCc2c(Cl)cc(C(OC)C3CCOC3)c(Cl)c2C1=O (single isomer, unassigned; form 2) | 92 | – | 75 | – | – | – | 391 | 505 | – | 269 | 8.2 | 2.4
25 | Cc1cc(C)c(CN2CCc3c(Cl)cc(C(CO)C4CCOC4)c(Cl)c3C2=O)c(=O)[nH]1 (stereo in doubt) | 150 | 522 (≈ 243 µg/mL) | 20 | – | – | – | 1010 | – | – | 1040 | 2.7 | –
26 | Cc1cc(C)c(CN2CCc3c(Cl)cc(C(CO)C4CCOCC4)c(Cl)c3C2=O)c(=O)[nH]1 (stereo in doubt; (+)-8b) | 3270 | 496 (≈ 238 µg/mL) | 34.7 | – | – | – | 14800 | – | – | 4400 | 2.9 | –
27 | COC(c1cc(Cl)c2c(c1Cl)C(=O)N(Cc1c(C)cc(C)[nH]c1=O)CC2)C1CS(=O)(=O)C1 (stereo in doubt; (+)-19a) | – | 161 (≈ 80.4 µg/mL) | – | – | – | 5.3 | – | – | 52.5 | 24 | – | –
28 | CCC(CO)c1cc(Cl)c2c(c1Cl)C(=O)N(Cc1c(C)cc(C)[nH]c1=O)CC2 (stereo in doubt; (-)-5b) | 14 | 443 (≈ 188 µg/mL) | 67.6 | – | – | – | 682 | – | – | 502 | 10.9 | 2.9
29 | Cc1cc(C)c(CN2CCc3c(Cl)cc(C(CO)c4ccon4)c(Cl)c3C2=O)c(=O)[nH]1 (stereo in doubt; (-)-21b) | – | – | 22.7 | – | – | – | – | 481 | – | 2490 | 8.6 | –
30 | COc1cc(C)[nH]c(=O)c1CN1CCc2c(Cl)cc(C(OC)C3(C)COC3)c(Cl)c2C1=O (stereo in doubt; (-)-24b) | 350 | – | 168 | – | – | – | 253 | 512 | – | 559 | 4.8 | 2.2
